Experimental data: ChEMBL document CHEMBL2216753, “Novel 1,4-benzoxazine and 1,4-benzodioxine inhibitors of angiogenesis” (Eur J Med Chem, 2012)
Activity calls are given as the source filed them. The calls are words filed in the database; no cut-off is given here.

Key:
HMEC-1 [1] = assay: Antiangiogenic activity in human HMEC1 cells assessed as inhibition of tube formation after 4 to 6 hrs by matrigel assay; format: functional, cell-based
Outline: (§1)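 HMEC-1 (60,000 cells) seeded on matrigel (10 mg/mL) after 30 min gelling at 37 °C, in DMEM containing test compound; after 4–6 h cells photographed and tubes scored 0 (none) to 3 (maximal, like untreated control). Mean ± SD of 2–4 independent experiments; Student t test, p < 0.05 significant.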

[2] = Antiproliferative activity against human HMEC1 cells after 7 days by coulter counter method; format: functional, cell-based; conditions: HMEC-1, 168 h
MCF7 [3] = assay: Antiproliferative activity against human MCF7 cells after 4 days by coulter counter method; format: functional, cell-based; conditions: MCF7, 96 h
[4] = Antiproliferative activity against bovine BAEC cells after 4 days by coulter counter method; format: functional, cell-based; conditions: Bos taurus, 96 h
MAEC [5] = assay: Antimigratory activity against mouse MAEC cell migration after 5 hrs by wound closure assay; format: functional, cell-based
Outline: (§2)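 Confluent MAEC monolayers wounded with a 1.0-mm wide micropipette tip, then incubated in fresh medium with test compound. Wounds photographed after 5 h and width calculated from digital images. Mean ± SD of 2–4 independent experiments; Student t test, p < 0.05 significant.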

[6] = (§3) Antimigratory activity against mouse MAEC cell migration at 30 uM after 5 hrs by wound closure assay; format: functional; outline: as §2
[7] = Cytotoxicity against bovine BAEC cells at 100 uM after 3 days by coulter counter method; format: cell-based, Bos taurus; conditions: cattle, 72 h
Outline: (§4)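 Cells seeded at 10,000 cells per cm2; after 16 h, fresh medium with test compound added. Cells trypsinized and counted with a Coulter counter on day 4 (BAEC, HeLa, MCF-7) or day 7 (HMEC-1). Cytotoxicity (cell death) was judged after 3 days in culture. HMEC-1 grown in EGM-2 with supplements and growth factors.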

HeLa [8] = assay: Cytotoxicity against human HeLa cells at 100 uM after 3 days by coulter counter method; format: cell-based; conditions: 72 h; outline: as §4
HeLa [9] = assay: Antiproliferative activity against human HeLa cells after 4 days by coulter counter method; format: functional, cell-based; conditions: 96 h
MCF7 [10] = assay: Cytotoxicity against human MCF7 cells at 100 uM after 3 days by coulter counter method; format: cell-based; conditions: mcf7, 72 h; outline: as §4
[11] = Antimigratory activity against mouse MAEC cell migration at 10 uM after 5 hrs by wound closure assay; format: functional; outline: as §2
HMEC-1 [12] = assay: Antiangiogenic activity in human HMEC1 cells assessed as inhibition of tube formation at 100 uM after 4 to 6 hrs by matrigel assay; format: functional, cell-based; outline: as §1
HMEC-1 [13] = assay: Antiangiogenic activity in human HMEC1 cells assessed as inhibition of tube formation at 30 uM after 4 to 6 hrs by matrigel assay; format: functional, cell-based; outline: as §1
HMEC-1 [14] = assay: Antiangiogenic activity in human HMEC1 cells assessed as inhibition of tube formation at 10 uM after 4 to 6 hrs by matrigel assay; format: functional, cell-based; outline: as §1
[15] = Cytotoxicity against human HMEC1 cells at 100 uM after 3 days by coulter counter method; format: cell-based; conditions: hmec-1, 72 h; outline: as §4
[16] = target: Vascular endothelial growth factor receptor 2 (Homo sapiens, UniProt P35968); assay: Inhibition of human recombinant VEGFR2 expressed in Sf9 insect cells assessed as inhibition of poly(Glu,Tyr) 4:1 substrate phosphorylation by radiometric assay
Outline: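 Human recombinant GST-fusion VEGFR2 kinase, expressed in Sf9 cells and purified on GSH-agarose, with poly(Glu,Tyr) 4:1 as substrate; phosphorylation read radiometrically. Racemic trifluoroacetate salts tested at 10 concentrations (1 × 10−4 M to 3 × 10−9 M) to give IC50, run in singlicate by a contract lab.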

MAEC [17] = assay: as §3; format: functional; outline: as §2
[18] = Antimigratory activity against mouse MAEC cell migration at 3 uM after 5 hrs by wound closure assay; format: functional; outline: as §2
MCF7 [19] = assay: Cytotoxicity against human MCF7 cells at 30 uM after 3 days by coulter counter method; format: cell-based; conditions: mcf7, 72 h; outline: as §4
Gallus gallus = species on record: Gallus gallus; assay: Antiangiogenic activity in chicken embryo chorioallantoic membrane model at 250 nmol/disc after 3 days; format: functional, tissue-based
[20] = Cytotoxicity against human HMEC1 cells at 30 uM after 3 days by coulter counter method; format: cell-based; conditions: hmec-1, 72 h; outline: as §4
HeLa [21] = assay: Cytotoxicity against human HeLa cells at 30 uM after 3 days by coulter counter method; format: cell-based; conditions: 72 h; outline: as §4
[22] = Cytotoxicity against bovine BAEC cells at 30 uM after 3 days by coulter counter method; format: cell-based, Bos taurus; conditions: cattle, 72 h; outline: as §4

Sequence of Vascular endothelial growth factor receptor 2 (P35968 whole entry, the tested form may be a part): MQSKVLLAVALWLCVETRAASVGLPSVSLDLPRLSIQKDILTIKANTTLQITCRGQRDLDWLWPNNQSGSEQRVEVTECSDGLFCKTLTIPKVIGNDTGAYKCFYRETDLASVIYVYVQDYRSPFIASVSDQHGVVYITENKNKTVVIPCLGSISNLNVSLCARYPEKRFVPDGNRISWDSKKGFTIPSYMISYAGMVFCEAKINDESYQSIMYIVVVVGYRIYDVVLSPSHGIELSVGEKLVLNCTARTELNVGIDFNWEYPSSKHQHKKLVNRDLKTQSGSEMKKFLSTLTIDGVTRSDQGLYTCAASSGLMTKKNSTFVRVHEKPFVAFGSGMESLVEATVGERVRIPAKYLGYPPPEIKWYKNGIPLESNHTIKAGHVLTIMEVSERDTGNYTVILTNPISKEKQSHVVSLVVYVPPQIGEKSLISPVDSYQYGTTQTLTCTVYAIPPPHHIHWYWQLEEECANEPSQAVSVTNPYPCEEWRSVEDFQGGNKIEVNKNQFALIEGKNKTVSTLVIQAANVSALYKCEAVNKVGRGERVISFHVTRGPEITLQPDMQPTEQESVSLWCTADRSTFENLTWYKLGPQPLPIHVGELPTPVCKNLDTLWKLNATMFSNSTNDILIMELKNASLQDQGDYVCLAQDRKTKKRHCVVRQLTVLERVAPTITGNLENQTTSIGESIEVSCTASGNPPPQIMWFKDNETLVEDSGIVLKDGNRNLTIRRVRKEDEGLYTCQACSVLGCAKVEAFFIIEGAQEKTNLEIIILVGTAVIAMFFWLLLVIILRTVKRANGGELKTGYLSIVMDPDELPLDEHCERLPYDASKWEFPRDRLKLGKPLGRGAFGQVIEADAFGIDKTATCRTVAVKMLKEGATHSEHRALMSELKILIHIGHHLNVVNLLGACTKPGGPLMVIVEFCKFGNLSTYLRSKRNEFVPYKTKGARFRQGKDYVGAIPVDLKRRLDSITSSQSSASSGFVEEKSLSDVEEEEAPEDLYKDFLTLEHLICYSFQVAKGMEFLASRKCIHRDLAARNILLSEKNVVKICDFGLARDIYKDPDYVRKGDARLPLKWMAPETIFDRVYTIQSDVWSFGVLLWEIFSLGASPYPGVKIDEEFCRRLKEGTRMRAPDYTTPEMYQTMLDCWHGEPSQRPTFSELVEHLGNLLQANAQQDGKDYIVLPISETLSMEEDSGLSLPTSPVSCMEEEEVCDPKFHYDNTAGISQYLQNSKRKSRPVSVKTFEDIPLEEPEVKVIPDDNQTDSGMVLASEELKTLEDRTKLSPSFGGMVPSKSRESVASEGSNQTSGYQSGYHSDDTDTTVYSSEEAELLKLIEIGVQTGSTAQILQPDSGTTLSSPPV

Row | Compound | IC50 [2] | IC50 (MCF7 [3]) | IC50 [4] | inhibition (MAEC [5]) | Activity [7] | Activity (HeLa [8]) | IC50 (HeLa [9]) | Activity (MCF7 [10]) | inhibition at 10 µM [11] | inhibition (HMEC-1 [13]) | inhibition (HMEC-1 [14]) | Activity [15] | inhibition (MAEC [17]) | inhibition at 3 µM [18] | Activity (MCF7 [19]) | inhibition (Gallus gallus) | Activity [20] | Activity (HeLa [21]) | Activity [22] | further results
1 | CCOC(=O)C(=O)N(Cc1cc(F)cc(F)c1)c1ccc2c(c1)OC(C)(CO)CN2C (configuration not stated) | 89 µM | 45 µM | 60 µM | Dose-dependent effect | Toxic | Toxic | 44 µM | Toxic | > 40% | Active | inactive | Toxic |  |  |  |  |  |  |  | inhibition (HMEC-1 [1]): Active; inhibition at 30 µM [6]: > 80%; inhibition (HMEC-1 [12]): Active
2 | CN1CC(C)(COc2ccc(C(=N)N)cc2)Oc2ccc(N(CC(=O)O)Cc3cc(F)cc(F)c3)cc21 (racemic) [listing 1 of 2 here] |  |  |  |  |  |  |  |  |  |  |  |  |  |  |  |  |  |  |  | inhibition [16]: Dose-dependent effect
3 | CN1CC(C)(COc2ccc(C(=N)N)cc2)Oc2ccc(N(CC(=O)O)Cc3cc(F)cc(F)c3)cc21 (racemic) [listing 2 of 2 here] |  |  |  |  |  |  |  |  |  |  |  |  |  |  |  |  |  |  |  | IC50 [16]: 22.5 µM
4 | CCOC(=O)C(=O)N(Cc1cccc(F)c1)c1ccc2c(c1)N(C)CC(C)(COc1ccc(C(=N)N)cc1)O2 (racemic) |  |  |  |  |  |  |  |  |  |  |  |  |  |  |  |  |  |  |  | IC50 [16]: 80 µM
5 | CCOC(=O)CN(Cc1cccc(F)c1)c1ccc2c(c1)N(C)CC(C)(COc1ccc(C(=N)N)cc1)O2 (configuration not stated) | 6 µM | 4.2 µM | 3.9 µM | Dose-dependent effect | Toxic | Toxic | 4.6 µM | Toxic | 50% | Active | inactive | Toxic | Active | > 40% | Toxic | Active | Toxic | Toxic | Toxic | 
6 | CCOC(=O)CN(Cc1cc(F)cc(F)c1)c1ccc2c(c1)OC(C)(COc1ccc(C(=N)N)cc1)CN2C (configuration not stated) | 1.8 µM | 3.5 µM | 4.1 µM | Dose-dependent effect | Toxic | Toxic | 4.9 µM | Toxic | 50% | Active | inactive | Toxic | Active |  | Toxic | Active | Toxic | Toxic | Toxic | 
7 | CCOC(=O)CN(Cc1ccc(F)cc1)c1ccc2c(c1)OC(C)(COc1ccc(C(=N)N)cc1)CN2C (configuration not stated) | 2.9 µM | 5.3 µM | 2.9 µM | Dose-dependent effect | Toxic | Toxic | 4 µM | Toxic | 78% | Active | inactive | Toxic |  | 41% | Toxic | Active | Toxic | Toxic | Toxic | inhibition at 30 µM [6]: 95%
8 | CCOC(=O)CN(Cc1ccc(F)c(F)c1)c1ccc2c(c1)OC(C)(COc1ccc(C(=N)N)cc1)CN2C (configuration not stated) | 2.5 µM | 4 µM | 4 µM | Dose-dependent effect | Toxic | Toxic | 4.1 µM | Toxic | 50% | Active | inactive | Toxic | Active |  | Toxic | Active | Toxic | Toxic | Toxic | 
9 | CCOC(=O)C(=O)N(Cc1cccc(F)c1)c1ccc2c(c1)N(C)CC(C)(COc1ccc(C(=N)N)cc1)O2 (configuration not stated) | 7.7 µM | 6.5 µM | 18 µM |  | Toxic | Toxic | 20 µM | Toxic | 50% |  |  | Toxic |  | > 40% | Non-toxic |  | Non-toxic | Non-toxic | Non-toxic | 
10 | CCOC(=O)C(=O)N(Cc1cc(F)cc(F)c1)c1ccc2c(c1)OC(C)(COc1ccc(C(=N)N)cc1)CN2C (configuration not stated) | 6.8 µM | 2.9 µM | 4.6 µM | Dose-dependent effect | Toxic | Toxic | 6.6 µM | Toxic | 50% |  |  | Toxic | Active | > 40% | Non-toxic | Active | Non-toxic | Non-toxic | Non-toxic | inhibition (HMEC-1 [1]): Dose-dependent effect
11 | CCOC(=O)CN(Cc1cccc(F)c1)c1ccc2c(c1)OC(C)(COc1ccc(C(=N)N)cc1)CN2C (configuration not stated) | 2.6 µM | 3.9 µM | 4.1 µM | Dose-dependent effect | Toxic | Toxic | 4.5 µM | Toxic | 50% | Active | inactive | Toxic | Active |  | Toxic | Active | Toxic | Toxic | Toxic | 
